In ChEMBL document CHEMBL3102696, “Synthesis/biological evaluation of hydroxamic acids and their prodrugs as inhibitors for Botulinum neurotoxin A light chain” (Bioorg Med Chem, 2014):
Activity calls are given as the source filed them. The rule behind the calls is not given here.

Legend:
[1] = Cytotoxicity against human induced pluripotent stem cell-derived neurons at 200 uM; conditions: induced pluripotent stem cell-derived neuron
[2] = biological target: T1, Botulinum neurotoxin type A (Clostridium botulinum, UniProt P0DPI0); experiment: Inhibition of Clostridium botulinum BoNT/A light chain (1 to 425 amino acids) by FRET method
Outline: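 Recombinant truncated light chain (residues 1–425) at 37 nM, incubated with SNAPtide, a 13mer SNAP-25 pseudosubstrate carrying a FITC fluorophore and a DABCYL quencher. Cleavage read as FRET fluorescence.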

[3] = biological target: Botulinum neurotoxin type A (Clostridium botulinum) (UniProt P0DPI0); conditions: Hall A hyper
[4] = biological target: T1, Botulinum neurotoxin type A; experiment: Inhibition of Clostridium botulinum BoNT/A light chain (1 to 425 amino acids) by LC-MS analysis
[5] = Cytotoxicity against human induced pluripotent stem cell-derived neurons at 1 mM; conditions: induced pluripotent stem cell-derived neuron, 1000 µM
[6] = biological target: Botulinum neurotoxin type A (Clostridium botulinum) (UniProt P0DPI0); conditions: Hall A hyper; remark: listed apart in the source
[7] = biological target: T1, Botulinum neurotoxin type A; design: species or system Hall A hyper
[8] = biological target: Botulinum neurotoxin type A (Clostridium botulinum) (UniProt P0DPI0); conditions: Hall A hyper; remark: listed apart in the source
[9] = Cytotoxicity against human induced pluripotent stem cell-derived neurons at 150 uM; conditions: induced pluripotent stem cell-derived neuron

Sequence of Botulinum neurotoxin type A (Clostridium botulinum) (P0DPI0 2-448 limits assumed): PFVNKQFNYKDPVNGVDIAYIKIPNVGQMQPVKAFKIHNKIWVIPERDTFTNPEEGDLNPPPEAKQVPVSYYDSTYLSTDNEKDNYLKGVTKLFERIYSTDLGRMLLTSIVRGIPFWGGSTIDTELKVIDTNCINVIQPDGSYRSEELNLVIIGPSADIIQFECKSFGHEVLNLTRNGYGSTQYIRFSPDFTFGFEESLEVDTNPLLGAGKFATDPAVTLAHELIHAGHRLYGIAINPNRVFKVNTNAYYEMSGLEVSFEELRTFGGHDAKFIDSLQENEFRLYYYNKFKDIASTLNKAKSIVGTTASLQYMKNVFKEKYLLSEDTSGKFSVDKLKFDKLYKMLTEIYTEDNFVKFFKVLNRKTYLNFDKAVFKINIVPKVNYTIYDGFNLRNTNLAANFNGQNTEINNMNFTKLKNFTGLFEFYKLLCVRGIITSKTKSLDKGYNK
T1 sequence (P0DPI0 2-448 limits assumed): as above

## O=C(CC(CCO)c1ccc(Cl)cc1Cl)NO (stereo not drawn)
[1]
  Activity: Non-toxic

## COc1ccc(CCNC(=O)CC(CC(=O)NO)c2ccc(Cl)cc2Cl)cc1 (stereo not drawn)
[2]
  IC50: 6.7 µM

## O=C(CC(CCO)c1ccc(Cl)cc1Cl)NOC(=O)NCc1ccccc1 (stereo not drawn)
[3]
  inhibition: Active

## O=C(CC(CC(=O)NCCC1CC1)c1ccc(Cl)cc1Cl)NO (stereo not drawn)
[2]
  IC50: 9.2 µM

## Cc1ccccc1NC(=O)CC(CC(=O)NO)c1ccc(Cl)cc1Cl (stereo not drawn)
[2]
  IC50: 2 µM

## O=C(CC(CC(=O)NCCc1ccc(F)cc1)c1ccc(Cl)cc1Cl)NO (stereo not drawn)
[2]
  IC50: 2.6 µM

## COc1cc(F)ccc1NC(=O)CC(CC(=O)NO)c1ccc(Cl)cc1Cl (stereo not drawn)
[2]
  IC50: 1.1 µM
[4]
  Ki: 1 µM

## C=CCOCCC(CC(=O)NO)c1ccc(Cl)cc1Cl (stereo not drawn)
[2]
  IC50: 5.4 µM

## O=C(CC(CCOCc1ccccc1)c1ccc(Cl)cc1Cl)NOC(=O)NCc1ccccc1 (stereo not drawn)
[5]
  Activity: Toxic
[6]
  inhibition: inactive

## O=C(CC(CCOCC12CC3CC(CC(Br)(C3)C1)C2)c1ccc(Cl)cc1Cl)NOC(=O)NCc1ccccc1 (stereo not drawn)
[7]
  EC50: > 1000 µM

## O=C(CC(CC(=O)Nc1ccc(Br)cc1)c1ccc(Cl)cc1Cl)NO (stereo not drawn)
[2]
  IC50: 6.4 µM

## O=C(CC(CCOCc1ccccc1)c1ccc(Cl)cc1Cl)NO (stereo not drawn)
[2]
  IC50: 2.9 µM

## O=C(CC(CC(=O)Nc1ccc(Br)cc1)c1ccc(Cl)cc1Cl)NOC(=O)NCc1ccccc1 (stereo not drawn)
[7]
  EC50: 198 µM

## O=C(CC(CCOCCc1ccc(F)cc1)c1ccc(Cl)cc1Cl)NOC(=O)NCc1ccccc1 (stereo not drawn)
[5]
  Activity: Toxic
[6]
  inhibition: inactive

## Cc1ccccc1NC(=O)CC(CC(=O)NOC(=O)NCc1ccccc1)c1ccc(Cl)cc1Cl (stereo not drawn)
[7]
  EC50: 209 µM

## O=C(CC(CCOCC12CC3CC(CC(Br)(C3)C1)C2)c1ccc(Cl)cc1Cl)NO (stereo not drawn)
[2]
  IC50: 13 µM

## O=C(CC(CCOCCc1ccc(F)cc1)c1ccc(Cl)cc1Cl)NO (stereo not drawn)
[2]
  IC50: 0.97 µM
[4]
  Ki: 2.1 µM

## O=C(/C=C/c1ccc(Cl)cc1Cl)NOC(=O)NCc1ccccc1
[8]
  inhibition: inactive
[9]
  Activity: Toxic
